Published values from different studies.
Protocols differ between the studies behind these lines.
AKT1: RAC-alpha serine/threonine-protein kinase (AKT1, Homo sapiens, UniProt P31749)
CDK9 with cyclin T1: Cyclin-dependent kinase 9, with cyclin T1 (CDK9, Homo sapiens, UniProt P50750)
FABP4: Fatty acid-binding protein, adipocyte (FABP4, Homo sapiens, UniProt P15090)

SMILES | target | test | test system | setting | quantity | value
CCOc1cccc(C(=O)CC(SCc2ccc(Cl)cc2)C(=O)O)c1 (stereo not drawn) | AKT1 | ligand displacement, FP | – | – | Ki | 82.3 µM
CN(C)C(=O)c1cc2cnc(Nc3cccc4c(=O)cc(N5CCOCC5)oc34)nc2n1C1CCCC1 | CDK9 with cyclin T1 | enzyme activity, inhibitor, radiometric | – | – | IC50 | 9.57 µM
CCCCCCC(CCCCCCCCCCC(=O)O)N(C)c1ccc([N+](=O)[O-])c2nonc12 (stereo not drawn) | Sterol carrier protein 2 (Homo sapiens, UniProt P22307) | binding, fluorescence | – | – | Kd | 0.31 µM
O=c1c(-c2ccc(O)cc2)coc2cc(O)ccc12 | Cytochrome P450 2C9 (CYP2C9, Homo sapiens, UniProt P11712) | enzyme activity, inhibitor | human, liver microsomes | 15 min | Ki | 7.85 µM
CCCCCCCCCCCCCC(=O)O | FABP4 | ligand displacement, fluorescence | – | – | Ki | 0.438 µM
CCOc1ccc(C(=O)CC(SCc2ccc(Cl)cc2)C(=O)O)cc1 (stereo not drawn) | AKT1 | ligand displacement, FP | – | – | Ki | 96 µM
Cc1cc(-c2ccnc3[nH]cc(F)c23)cc(F)c1[C@@]1(O)[C@H](C)CN(C2CCS(=O)(=O)CC2)C[C@@H]1C | AKT1 | cell-free assay, TR-FRET | – | – | Kd | 0.724 µM
O=C(O)C(F)(F)C(F)(F)C(F)(F)C(F)(F)F | FABP4 | ligand displacement, fluorescence | – | – | Ki | 329 µM
CN(C)C(=O)c1cc2cnc(Nc3ccc4c(=O)cc(N5CCOCC5)oc4c3)nc2n1C1CCCC1 | CDK9 with cyclin T1 | enzyme activity, inhibitor, radiometric | – | – | IC50 | 0.0011 µM
OC1(c2ccc(-c3ccnc4[nH]cc(F)c34)cc2)CNC1 | AKT1 | target engagement in cells, BRET | – | – | IC50 | 22.8 µM
CCOc1ccc(C(=O)CC(SCc2ccc(OC)cc2)C(=O)O)cc1 (stereo not drawn) | AKT1 | ligand displacement, FP | – | – | Ki | 560 µM
O=C(O)C(F)(F)C(F)(F)C(F)(F)C(F)(F)C(F)(F)C(F)(F)C(F)(F)C(F)(F)C(F)(F)C(F)(F)C(F)(F)F | FABP4 | ligand displacement, fluorescence | – | – | Ki | 0.551 µM
C[C@@H]1CNC[C@H](C)[C@@]1(O)c1ccc(-c2ccnc3[nH]cc(F)c23)cc1 | AKT1 | enzyme activity, inhibitor, radiometric | – | – | IC50 | 0.13 µM
O=C(O)C(F)(F)C(F)(F)C(F)(F)C(F)(F)C(F)(F)C(F)(F)C(F)(F)C(F)(F)C(F)(F)C(F)(F)C(F)(F)C(F)(F)C(F)(F)C(F)(F)C(F)(F)F | FABP4 | ligand displacement, fluorescence | – | – | Ki | 1.31 µM
CCOc1ccc(C(=O)CC(SCc2ccc(Cl)cc2)C(=O)OC)cc1 (stereo not drawn) | AKT1 | ligand displacement, FP | – | – | Ki | 530 µM
CN(C)C(=O)c1cc2cnc(Nc3ccc(-c4cccc5c(=O)cc(N6CCOCC6)oc45)c(F)c3)nc2n1C1CCCC1 | CDK9 with cyclin T1 | enzyme activity, inhibitor, radiometric | – | – | IC50 | 0.00276 µM
CCOc1ccc(C(=O)CC(SCc2ccccc2)C(=O)O)cc1 (stereo not drawn) | AKT1 | ligand displacement, FP | – | – | Ki | 263 µM
CCCCCCCCCC(=O)O | FABP4 | ligand displacement, fluorescence | – | – | Ki | 1.29 µM
CCOc1cccc(C(=O)CC(SCc2cccc(Br)c2)C(=O)O)c1 (stereo not drawn) | AKT1 | ligand displacement, FP | – | – | Ki | 81 µM
O=C(O)C(F)(F)C(F)(F)C(F)(F)C(F)(F)C(F)(F)C(F)(F)C(F)(F)C(F)(F)C(F)(F)C(F)(F)C(F)(F)C(F)(F)F | FABP4 | ligand displacement, fluorescence | – | – | Ki | 0.757 µM
CN(C)C(=O)c1cc2cnc(Nc3ccc(C(=O)NCCCCCCOc4cccc5c4C(=O)N(C4CCC(=O)NC4=O)C5=O)cc3)nc2n1C1CCCC1 (stereo not drawn) | Cyclin-dependent kinase 9 (CDK9, Homo sapiens, UniProt P50750) | binding, competition with immobilised ligand | – | – | Kd | < 0.2 µM
CCOc1ccccc1C(=O)CC(SCc1ccc(Cl)cc1)C(=O)O (stereo not drawn) | AKT1 | ligand displacement, FP | – | – | Ki | > 1000 µM
CN1CCN(c2cc(=O)c3ccc(Nc4ncc5cc(C(=O)N(C)C)n(C6CCCC6)c5n4)cc3o2)CC1 | CDK9 with cyclin T1 | enzyme activity, inhibitor, radiometric | – | – | IC50 | 0.0012 µM
CCCCCCCCCCCCC(=O)O | FABP4 | ligand displacement, fluorescence | – | – | Ki | 1.32 µM
